Experimental data as given in ChEMBL document CHEMBL1125356, “Synthesis and evaluation of novel spermidine derivatives as targeted cancer chemotherapeutic agents” (J Med Chem, 1992).

Assays:
[1] = system: B16; test: The compound was tested for inhibition of B16-BL6 melanoma cells growing in culture.; type: functional, cell-based; details: Mus musculus
[2] = system: B16; test: The compound was tested for inhibition of B16-BL6 melanoma cells growing in culture with 0.25 mM DFMO.; type: functional, cell-based; details: Mus musculus
[3] = system: B16; test: The compound was tested in vitro for inhibition of cell growth on the B16-BL6 melanoma cells at 1.0(mM)conc.; type: functional, Mus musculus
[4] = system: B16; test: The compound was tested on [3H]-spermidine uptake into BL6 cells at 0.75(mM)conc; type: functional, Mus musculus
How it was run: (§1)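 B16-BL6 melanoma cells were grown in DMEM with 10% heat-inactivated FBS, pyruvate, nonessential amino acids, glutamine, vitamins and 5 μg/mL insulin at […] in 5% CO2. They were pretreated with DFMO at 0–1.0 mM, then [3H]spermidine uptake was read as cpm per million cells. Values are mean ± SEM, compared by Duncan's and LSD tests.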

[5] = system: B16; test: The compound was tested on spermidine content of the cells at 0.75(mM)conc; type: functional, Mus musculus
How it was run: (§2)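 B16-BL6 cells were cultured in supplemented DMEM and pretreated with DFMO at 0–1.0 mM. Cells were PBS-washed and pelleted, then extracted in 0.3 M perchloric acid with 1,6-hexanediamine internal standard (10 nmol per million cells). Extracts were benzoylated before the column and run by reversed-phase HPLC on a C8 cartridge at ambient temperature, 1.5 mL/min. Quantitation used a 0.05–10 nmol/mL standard curve.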

[6] = system: B16; test: The compound was tested on spermidine content of the cells at 1.0(mM)conc; type: functional, Mus musculus; how it was run: as §2
[7] = system: B16; test: The compound was tested in vitro for inhibition of cell growth on the B16-BL6 melanoma cells at 0.0(mM)conc.; type: functional, Mus musculus
[8] = system: B16; test: The compound was tested on [3H]-spermidine uptake into BL6 cells at 0.1(mM)conc; type: functional, Mus musculus; how it was run: as §1
[9] = system: B16; test: The compound was tested in vitro for inhibition of cell growth on the B16-BL6 melanoma cells at 0.5(mM)conc.; type: functional, Mus musculus
[10] = system: B16; test: The compound was tested in vitro for inhibition of cell growth on the B16-BL6 melanoma cells at 0.25(mM)conc.; type: functional, Mus musculus
[11] = system: B16; test: The compound was tested on [3H]spermidine uptake into BL6 cells at 1.0(mM)conc; type: functional, Mus musculus; how it was run: as §1
[12] = system: B16; test: The compound was tested on [3H]spermidine uptake into BL6 cells at 0.5(mM)conc; type: functional, Mus musculus; how it was run: as §1
[13] = system: B16; test: The compound was tested on [3H]spermidine uptake into BL6 cells at 0.0(mM)conc; type: functional, Mus musculus; how it was run: as §1
[14] = system: B16; test: The compound was tested on spermidine content of the cells at 0.0(mM)conc; type: functional, Mus musculus; how it was run: as §2
[15] = system: B16; test: The compound was tested in vitro for inhibition of cell growth on the B16-BL6 melanoma cells at 0.1(mM)conc.; type: functional, Mus musculus
[16] = system: B16; test: The compound was tested on [3H]spermidine uptake into BL6 cells at 0.25(mM)conc; type: functional, Mus musculus; how it was run: as §1
[17] = system: B16; test: The compound was tested in vitro for inhibition of cell growth on the B16-BL6 melanoma cells at 0.75(mM)conc.; type: functional, Mus musculus
[18] = system: B16; test: The compound was tested on spermidine content of the cells at 0.1(mM)conc; type: functional, Mus musculus; how it was run: as §2
[19] = system: B16; test: The compound was tested on spermidine content of the cells at 0.25(mM)conc; type: functional, Mus musculus; how it was run: as §2
[20] = system: B16; test: The compound was tested on spermidine content of the cells at 0.5 mM) conc; type: functional, Mus musculus; how it was run: as §2

CC(=O)NCCc1ccc(O)c(O)c1 showed an IC50 [1] of 1220 µM and an IC50 [2] of 2060 µM.

NCCCNC(CCCN)C(=O)NCCc1ccc(N(CCCl)CCCl)cc1 (stereo unspecified) gave an IC50 [1] of 333 µM and an IC50 [2] of 512 µM.

With O=C(O)CCCc1ccc(N(CCCl)CCCl)cc1 [CHLORAMBUCIL] the IC50 [1] was 220 µM and the IC50 [2] was 280 µM.

Compound NCCCNC(CCCN)C(=O)NCCc1ccc(O)c(O)c1 (stereo unspecified) has an IC50 [1] of 1230 µM and an IC50 [2] of 1310 µM.

With NCCCC(N)(C(=O)O)C(F)F (stereo unspecified) [EFLORNITHINE] the Cell growth [3] was 1480000 number of cells ml-1, the cpm/million cells [4] was 226404 and the Spermidine concentration [5] was 0.52 nM (10e6*cells)-1. For the same compound, the Spermidine concentration [6] was 0.35 nM (10e6*cells)-1, the Cell growth [7] was 2430000 number of cells ml-1 and the cpm/million cells [8] was 221610. The Cell growth [9] was 1090000 number of cells ml-1, the Cell growth [10] was 1940000 number of cells ml-1 and the cpm/million cells [11] was 250160. The cpm/million cells [12] was 214540, the cpm/million cells [13] was 146600 and the Spermidine concentration [14] was 2.07 nM (10e6*cells)-1. The Cell growth [15] was 2180000 number of cells ml-1, the cpm/million cells [16] was 219910 and the Cell growth [17] was 1330000 number of cells ml-1. The Spermidine concentration [18] was 0.6 nM (10e6*cells)-1, the Spermidine concentration [19] was 0.34 nM (10e6*cells)-1 and the Spermidine concentration [20] was 0.55 nM (10e6*cells)-1.
